Compound activity as filed in PubChem BioAssay.
Sampled rows, rich in hits. Any-hit rate of the full collection: about 1.8%.
NPY-Y1 antag = NPY-Y1 receptor antagonists, primary screen, cell-based | HEK293-CNG Y1 cells, membrane potential fluorescence; NPY at EC95, then isoproterenol | inhibition, % at 3.6 µM | 200,000 tested, 1% active | AID 1040, 2008;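 active = inhibition above the campaign mean inhibition of all tested compounds plus 3 SD, cut at about 20% in these data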;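 note: 0% = DMSO wells given NPY plus isoproterenol and 100% = isoproterenol alone without NPY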
Target sequence (P25929 whole entry, looked up): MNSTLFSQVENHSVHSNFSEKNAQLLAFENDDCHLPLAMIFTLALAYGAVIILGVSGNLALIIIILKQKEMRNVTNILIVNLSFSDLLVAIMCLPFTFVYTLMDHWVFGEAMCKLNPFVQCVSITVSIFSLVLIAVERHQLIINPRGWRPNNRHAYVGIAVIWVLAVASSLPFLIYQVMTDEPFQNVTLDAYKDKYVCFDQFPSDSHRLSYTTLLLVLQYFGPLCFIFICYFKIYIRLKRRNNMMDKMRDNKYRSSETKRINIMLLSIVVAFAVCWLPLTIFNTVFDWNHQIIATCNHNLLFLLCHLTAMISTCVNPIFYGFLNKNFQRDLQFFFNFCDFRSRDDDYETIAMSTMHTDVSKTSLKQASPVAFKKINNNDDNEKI
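Material: HEK293 cells co-expressing NPY Y1 receptor and cyclic-nucleotide gated channel. Timing: compound incubation 1 h at room temperature, readout 45 min post-stimulation. Signal: fluorescence, membrane potential probe.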
NPY-Y2 PAM-ag = NPY-Y2 potentiators or agonists, primary screen, cell-based | Neuropeptide Y receptor type 2 (Homo sapiens), P49146 | cells expressing NPY-Y2, potentiator/agonist read-out | activation, % at 3.6 µM | 220,000 tested, 0.45% active | AID 1359, 2008; in the data active = activation above about 27%;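 note: cells stimulated with NPY near EC25 plus isoproterenol at EC100; 0% = vehicle plus submaximal agonist and 100% = vehicle plus saturating agonist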
Target sequence (P49146 whole entry, looked up): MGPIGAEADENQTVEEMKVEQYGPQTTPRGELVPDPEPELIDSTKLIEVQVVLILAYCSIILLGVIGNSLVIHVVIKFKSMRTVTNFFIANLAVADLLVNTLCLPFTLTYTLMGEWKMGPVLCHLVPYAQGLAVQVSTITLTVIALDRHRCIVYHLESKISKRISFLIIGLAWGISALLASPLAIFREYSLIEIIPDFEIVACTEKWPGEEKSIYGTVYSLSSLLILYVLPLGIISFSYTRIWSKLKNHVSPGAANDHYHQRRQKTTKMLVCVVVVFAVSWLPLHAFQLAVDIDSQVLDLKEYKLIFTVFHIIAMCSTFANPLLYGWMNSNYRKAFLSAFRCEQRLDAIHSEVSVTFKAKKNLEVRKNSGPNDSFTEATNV
NPY1 pot ag = NPY-Y1 receptor potentiators or agonists, primary screen, cell-based; Neuropeptide Y receptor type 1 (Homo sapiens), P25929; NPY-Y1 expressing cells, potentiator/agonist activation; activation, % at 3.6 µM; 220,000 tested, 0.37% active; AID 1304, 2008; in the data active = activation above about 33%, passing the limit was not always enough;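 note: cells stimulated with NPY at EC10 then isoproterenol at EC100; 0% = low agonist plus stimulus and 100% = saturating agonist plus stimulus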
NPY-Y2 antag = NPY-Y2 receptor antagonists, primary screen, cell-based; 140,000 tested, 0.99% active; Neuropeptide Y receptor type 2 (Homo sapiens), P49146; NPY-Y2 expressing cells, antagonist mode; inhibition, % at 2.7 µM; in the data active = inhibition above about 17%;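 note: 0% = vehicle with agonist challenge and 100% = reference antagonist with challenge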
NPY-Y2 confirm = NPY-Y2 potentiators or agonists, confirmation, cell-based. shares compounds with NPY-Y2 PAM-ag. cell-based NPY-Y2 potentiator/agonist assay. activation, % at 3.6 µM. 450 tested, 20% active. AID 1539, 2009; in the data active = activation above about 33%
NPY-Y1 counter = NPY-Y1 potentiators or agonists, counter-screen for NPY-Y2 potentiator project, cell-based, fluorescence; shares compounds with NPY-Y2 PAM-ag; Y1 HEK293-CNG cells, membrane potential fluorescence; activation, % at 3.6 µM; 450 tested, 20% active; AID 1651, 2009; in the data active = activation above about 45%;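 note: cells stimulated with submaximal NPY then isoproterenol with phosphodiesterase inhibitor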
NPY-Y1 ag 2 = NPY-Y1 direct agonists, selectivity assay for NPY-Y2 potentiator project, cell-based, fluorescence; shares compounds with NPY-Y2 PAM-ag; HEK293 Y1-CNGC, membrane potential fluorescence, agonism; activation, % at 3.6 µM; 450 tested, 37% active; AID 1702, 2009;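 active = activation above the mean of DMSO-only control wells plus 3 SD, cut at about 18% in these data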;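 note: cells stimulated with 1 µM isoproterenol plus the PDE inhibitor Ro 20-1724; 0% = isoproterenol with DMSO and no NPY and 100% = 40 nM NPY; Y1 agonists lower the membrane potential dye signal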
CNGC inhibitor = CNGC cAMP sensor activity inhibitors, counter-screen for NPY-Y2 potentiator project, cell-based, HEK293-CNG parental, membrane potential fluorescence; shares compounds with NPY-Y2 PAM-ag; isoproterenol cAMP; inhibition, % at 3.6 µM; 450 tested, 32% active;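 active = inhibition above the control-well mean plus 3 SD of those wells, cut at about 22% in these data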;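 note: 0% = DMSO with isoproterenol and 100% = DMSO without isoproterenol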
Y2 agonist ctr = NPY-Y2 direct agonists, counter-screen for NPY-Y2 potentiator project, cell-based, fluorescence; shares compounds with NPY-Y2 PAM-ag; HEK293 Y2/CNGC cells, membrane potential fluorescence, agonist mode; activation, % at 3.6 µM; 450 tested, 56% active; AID 1710, 2009;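 active = activation above the mean of solvent-only control wells plus 3 SD, cut at about 10% in these data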;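 note: cells stimulated by isoproterenol with no NPY added so direct agonism is tested; 0% = DMSO with isoproterenol alone and 100% = NPY at EC100 plus isoproterenol; agonism lowers probe fluorescence through less cAMP and CNG channel opening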
Starred values were filed as active, the others as inactive; . = no result given.

SMILES	NPY-Y1 antag	NPY-Y2 PAM-ag	NPY1 pot ag	NPY-Y2 antag	NPY-Y2 confirm	NPY-Y1 counter	NPY-Y1 ag 2	CNGC inhibitor	Y2 agonist ctr
Cc1ccc(C(c2nnnn2Cc2ccccc2)N2CCN(Cc3ccccc3)CC2)cc1 (configuration not stated)	11.2	-5.8	-12.3	7.9	.	.	.	.	.
CC(=O)C(=Nc1ccc(Cl)cc1Cl)NNc1cccc(Cl)c1	-7.1	33.3*	39.1	-9.5	16.1	8.1	7.0	9.0	27.6*
CN(CC1CCCO1)S(=O)(=O)c1ccc(C(=O)Nc2nc3cc4c(cc3s2)OCO4)cc1 (configuration not stated)	0.1	43.3*	12.9	1.1	3.0	-8.6	-22.8	-12.4	7.0
Cc1ccc(N(C)S(=O)(=O)c2cccc(C(=O)Nc3nnc(C4CC4)s3)c2)cc1	-2.8	13.0	22.4	.	.	.	.	.	.
O=C(O)c1nccnc1C(=O)Nc1ccc(Oc2c(Cl)cccc2Cl)nc1	.	73.1*	12.3	.	-2.6	-2.3	-12.4	-8.3	-0.2
NS(=O)(=O)c1ccc(NC(=O)C(Sc2ccccc2)c2ccccc2)cc1 (configuration not stated)	4.1	0.9	7.4	-0.4	.	.	.	.	.
O=[N+]([O-])c1cc(C(F)(F)F)ccc1NCCNC(=S)Nc1ccc(Cl)cc1	-10.2	36.1*	28.1	-4.8	35.5*	36.9	38.9*	23.0*	45.5*
COc1ccc(NC(=O)C(=S)NC2CCCCC2)cc1	1.9	31.4*	24.4	.	11.0	19.9	15.1	-12.0	-7.8
COc1cc(C(=S)N2CCN(c3ccccc3Cl)CC2)cc(O)c1O	1.7	30.7*	16.4	.	0.5	7.6	-1.4	7.5	23.0*
Cc1onc(-c2ccccc2)c1C(=O)OCC(=O)NCc1ccc(F)cc1	-1.5	6.3	-28.5	.	.	.	.	.	.
COc1ccc(NC(=O)c2c(OC)cccc2OC)c(OC)c1	-0.3	27.9*	1.3	-0.6	8.6	9.6	14.4	12.6	17.4*
Cc1nc2ccc(S(=O)(=O)NC(C(=O)Nc3nc4ccc(Cl)cc4s3)C(C)C)cc2s1 (configuration not stated)	-3.9	30.3*	24.5	-1.9	9.9	15.7	7.4	18.0	6.6
OC1(c2ccc(F)cc2)CSC(=Nc2cccnc2)N1Cc1ccco1 (configuration not stated)	-10.7	33.5*	25.6	.	6.7	19.2	5.4	-1.9	7.5
COc1ccc(-c2csc(NC(=O)c3ccccc3NS(=O)(=O)c3ccc(C)cc3)n2)cc1	-7.5	64.9*	36.4	0.8	30.6	-1.8	1.4	-4.3	24.8*
CCc1cc[n+](/C(C(=S)Nc2cccc(C)c2)=C(/[O-])c2ccc(C)c([N+](=O)[O-])c2)cc1	-3.0	41.7*	39.0	3.4	4.5	10.8	8.7	14.9	14.7*
CCn1c(SCc2ccc(C#N)cc2)nnc1-c1ccc(S(=O)(=O)N2CCCCC2)cc1	-7.4	7.0	14.6	-1.0	.	.	.	.	.
O=C(Nc1ccc(Cl)cc1)N1CCCN(c2ccc(C(F)(F)F)cc2[N+](=O)[O-])CC1	.	47.6*	40.5	.	46.7*	75.9*	77.7*	59.9*	58.5*
Cn1cnc2c(N/N=C/c3cccs3)ncnc21	.	63.8*	0.3	.	-9.0	-2.6	-4.8	-9.9	-2.1
CCN1CCN(C(=O)Nc2cccc(C(F)(F)F)c2)CC1	2.2	3.4	-15.9	-0.5	.	.	.	.	.
O=C1C(Cl)=C(Nc2ccc(O)cc2)C(=O)c2ccccc21	.	36.5*	25.3	.	31.1	36.7	6.4	29.4*	32.6*
OC1(c2ccc(OC(F)F)cc2)CSC(=Nc2cccnc2)N1Cc1ccco1 (configuration not stated)	-3.8	35.4*	29.2	.	12.7	22.4	8.8	9.3	12.6*
O=C(O)COc1ccccc1/C=N/NC(=O)c1cccc(S(=O)(=O)N2CCOCC2)c1	-3.6	-4.4	5.6	.	.	.	.	.	.
CN1CCc2c(sc3c2C(=O)NC(c2cccs2)N3)C1 (configuration not stated)	-9.1	1.5	-2.6	-1.2	.	.	.	.	.
NC(=O)C1CCN(CC(=O)Nc2cccc(C(=O)Nc3cccc(C(F)(F)F)c3)c2)CC1	0.3	41.4*	32.7	-0.8	-0.1	-2.4	-7.8	-2.4	-9.6
COc1ccc(-c2cc(C(=O)NCc3cn(C)nc3C)c3ccccc3n2)cc1OC	2.7	0.0	6.7	4.5	.	.	.	.	.
SMILES	NPY-Y1 antag	NPY-Y2 PAM-ag	NPY1 pot ag	NPY-Y2 antag	NPY-Y2 confirm	NPY-Y1 counter	NPY-Y1 ag 2	CNGC inhibitor	Y2 agonist ctr
COc1cc(OC)c(NC(=O)CCNS(=O)(=O)c2cc(Br)cnc2N)cc1Cl	-4.2	48.0*	20.3	-2.6	9.4	22.2	13.9	14.2	5.1
COc1cc(OC)c(OC)cc1CNCCNC(=O)c1nonc1N	0.2	-8.7	-9.6	1.3	.	.	.	.	.
Cc1ccc(NC(=O)C(C)OC(=O)c2ccc(NS(=O)(=O)c3ccc(F)c(F)c3)cc2)cc1 (configuration not stated)	1.1	20.5	9.5	-0.2	.	.	.	.	.
O=c1[nH]c(Cc2ccccn2)nc2scc(-c3ccc(Cl)cc3)c12	-8.1	11.4	25.0	.	.	.	.	.	.
O=C(Nc1ccccc1N1CCOCC1)c1cc(-c2ccncc2)nc2ccccc12	3.8	-18.2	-5.9	.	.	.	.	.	.
CCN(CC)CC(=O)c1ccc(-c2ccccc2)cc1	11.6	-28.3	-33.2	6.3	.	.	.	.	.
CC1=NC(=O)C(N=Nc2ccccc2C(=O)O)N1c1ccccc1 (configuration not stated)	-3.6	29.9*	30.4	.	21.0	29.4	10.0	-0.6	14.5*
Cc1cc(C)c(S(=O)(=O)N(CC(=O)N2CCOCC2)C2CCCCC2)c(C)c1	10.2	5.8	-3.0	1.1	.	.	.	.	.
COc1ccc(N(C)S(=O)(=O)c2cccc(C(=O)Nc3ccc(-n4cnnn4)cc3)c2)cc1	-6.9	17.9	3.8	-2.8	.	.	.	.	.
CCC(CC)COC(=O)C(C#N)c1nc2ccccc2nc1N1CCN(CC)CC1 (configuration not stated)	-1.8	30.9*	25.6	8.1	51.7*	56.9*	32.7*	46.4*	64.2*
Cc1cc(NC(=S)N(Cc2ccc(Br)cc2)Cc2ccc(C(=O)O)cc2)ccc1Cl	-9.5	21.9	9.3	.	.	.	.	.	.
